The term MIC denotes the lowest concentration found to suppress growth.

In series [1] the test system is Saccharomyces cerevisiae. Nature of the series: Antifungal activity against Saccharomyces cerevisiae ADCDR1 expressing Candida albicans CDR1 efflux pump in YNPG medium containing 1 mg/ml […] after 24 hrs by microdilution method. Conditions: ADCDR1, 24 h. Format: functional. For orientation: Broth dilution looks for growth in wells or tubes with falling amounts of substance.

For series [2], the system named is Candida albicans. The series can be described thus: Antifungal activity against fluconazole resistant Candida albicans isolate B4 overexpressing MDR1 in RPMI-1640 buffered medium after 24 hrs by microdilution method. The series is classed as functional. Conditions: Candida albicans, isolate B4, 24 h; read-out: MIC. A digest of the protocol: (§1)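 C. albicans cells were grown in 2% glucose, 1% yeast extract, 1% Bacto peptone medium before testing. […] CARE-2 fingerprinting confirmed that each pair is a single strain.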

The subject of series [3] is Candida albicans. The series can be described thus: Antifungal activity against wild type Candida albicans 10261 in RPMI-1640 buffered medium after 24 hrs by microdilution method. Conditions: Candida albicans, 10261, 24 h; read-out: MIC. The series is classed as functional. An outline of the steps: as §1
In series [4] the test system is Saccharomyces cerevisiae. Nature of the series: Antifungal activity against Saccharomyces cerevisiae AD12345678 in YNBG medium containing 1 mg/ml […] after 24 hrs by microdilution method. Format: functional. Conditions: AD12345678, 24 h.
Series [5] deals with Saccharomyces cerevisiae. The series can be described thus: Antifungal activity against Saccharomyces cerevisiae ADMDR1 expressing Candida albicans MDR1 efflux pump in YNBG medium containing 1 mg/ml […] after 24 hrs by microdilution method. Format: functional. Conditions: ADMDR1, 24 h.
Series [6] deals with Saccharomyces cerevisiae. The series can be described thus: Drug uptake in Saccharomyces cerevisiae AD12345678 at 200 uM pretreated for 10 mins measured after 60 mins by fluorescamine staining. The series is classed as ADME, organism-based. To be noted: in vivo, 1 h.
Series [7] deals with Saccharomyces cerevisiae. Nature of the series: Drug extrusion in Saccharomyces cerevisiae ADCDR1 expressing Candida albicans CDR1 efflux pump reenergized with glucose at pH 6.0 assessed as fluorescamine-compound conjugate level after 30 mins. To be noted: in vivo, pH 6, 0.5 h. Format: ADME, organism-based. An outline of the steps:
(§2)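 Cells de-energized with 2-deoxy-D-glucose were loaded (200 µM, 60 min, pH 4.0), washed, and resuspended at OD660 1.0 in 50 mM phosphate pH 6.0 at 30°C. After 5-min preincubation, 10 mM glucose was added. Supernatants were sampled every 5 min and assayed with fluorescamine. Unloaded, identically treated cells gave the background control.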

Series [8] has as its system Candida albicans. Nature of the series: Antifungal activity against fluconazole resistant Candida albicans isolate Gu5 overexpressing CDR1 and CDR2 in RPMI-1640 buffered medium after 24 hrs by microdilution method. To be noted: isolate Gu5, 24 h. The series is classed as functional. An outline of the steps:
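C. albicans cells were grown in 2% glucose, 1% yeast extract, 1% Bacto peptone medium before testing. CARE-2 fingerprinting confirmed that each pair is a single strain.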

Series [9] relates to Saccharomyces cerevisiae. The series can be described thus: Antifungal activity against Saccharomyces cerevisiae ADCDR2 expressing Candida albicans CDR2 efflux pump in YNBG medium containing 1 mg/ml […] after 24 hrs by microdilution method. The series is classed as functional. Conditions: ADCDR2, 24 h.
The subject of series [10] is Saccharomyces cerevisiae. The series can be described thus: Drug extrusion in Saccharomyces cerevisiae ADCDR2 expressing Candida albicans CDR2 efflux pump reenergized with glucose at pH 6.0 assessed as fluorescamine-compound conjugate level after 30 mins. The series is classed as ADME, organism-based. Conditions: in vivo, pH 6, 0.5 h. An outline of the steps: as §2

Series [11] has as its system Saccharomyces cerevisiae. The series can be described thus: Antifungal activity against Saccharomyces cerevisiae ADCDR2 expressing Candida albicans CDR2 efflux pump in YNPG medium containing 1 mg/ml […] after 24 hrs by microdilution method. Conditions: ADCDR2, 24 h. Format: functional.
The test system of series [12] is Candida albicans. Nature of the series: Antifungal activity against fluconazole sensitive Candida albicans isolate Gu4 in RPMI-1640 buffered medium after 24 hrs by microdilution method. The series is classed as functional. Conditions: Candida albicans, isolate Gu4, 24 h; read-out: MIC. An outline of the steps: as §1
In series [13] the test system is Saccharomyces cerevisiae. The series can be described thus: Drug uptake in Saccharomyces cerevisiae ADCDR1 expressing Candida albicans CDR1 efflux pump at 200 uM pretreated for 10 mins measured after 60 mins by fluorescamine staining. The series is classed as ADME, organism-based. Conditions: in vivo, 1 h.
Series [14] relates to Saccharomyces cerevisiae. The series can be described thus: Antifungal activity against Saccharomyces cerevisiae ADCDR1 expressing Candida albicans CDR1 efflux pump in YNBG medium containing 1 mg/ml […] after 24 hrs by microdilution method. The series is classed as functional. To be noted: ADCDR1, 24 h.
In series [15] the test system is Saccharomyces cerevisiae. The series can be described thus: Antifungal activity against Saccharomyces cerevisiae ADMDR1 expressing Candida albicans MDR1 efflux pump in YNPG medium containing 1 mg/ml […] after 24 hrs by microdilution method. To be noted: ADMDR1, 24 h. Format: functional.
For series [16], the system named is Candida albicans. The series can be described thus: Antifungal activity against fluconazole sensitive Candida albicans isolate B3 in RPMI-1640 buffered medium after 24 hrs by microdilution method. Format: functional. To be noted: Candida albicans, isolate B3, 24 h; read-out: MIC. A digest of the protocol:
as §1

The subject of series [17] is Saccharomyces cerevisiae. The series can be described thus: Antifungal activity against Saccharomyces cerevisiae AD12345678 in YNPG medium containing 1 mg/ml […] after 24 hrs by microdilution method. Format: functional. Conditions: AD12345678, 24 h.
Series [18] deals with Saccharomyces cerevisiae. The series can be described thus: Drug uptake in Saccharomyces cerevisiae ADMDR1 expressing Candida albicans MDR1 efflux pump at 200 uM pretreated for 10 mins measured after 60 mins by fluorescamine staining. The series is classed as ADME, organism-based. To be noted: in vivo, 1 h.
For series [19], the system named is Saccharomyces cerevisiae. Nature of the series: Drug uptake in Saccharomyces cerevisiae ADCDR2 expressing Candida albicans CDR2 efflux pump at 200 uM pretreated for 10 mins measured after 60 mins by fluorescamine staining. To be noted: in vivo, 1 h. Format: ADME, organism-based.
The subject of series [20] is Saccharomyces cerevisiae. Nature of the series: Antifungal activity against wild type Saccharomyces cerevisiae ATCC 9763 in YNBG medium containing 1 mg/ml […] after 24 hrs by microdilution method. The series is classed as functional. To be noted: ATCC 9763, 24 h.
In series [21] the test system is Saccharomyces cerevisiae. The series can be described thus: Antifungal activity against wild type Saccharomyces cerevisiae ATCC 9763 in YNPG medium containing 1 mg/ml […] after 24 hrs by microdilution method. The series is classed as functional. Conditions: ATCC 9763, 24 h.

Molecules are shown by their SMILES. Values after ≈ are worked out from the molar mass of the structure shown.

Consider `N[C@H]1CCC[C@H]1C(=O)O`, for which the MIC in series [1] amounted to 256 µg/mL (≈ 1980 µM); in series [2], 8 µg/mL (≈ 61.9 µM); in series [3] it was 1 µg/mL (≈ 7.74 µM); in [4] it was 8 µg/mL (≈ 61.9 µM); in series [5], 16 µg/mL (≈ 124 µM); in [8], 4 µg/mL (≈ 31 µM). Further, the MIC in [9] was determined as 16 µg/mL (≈ 124 µM); in series [11] it was 256 µg/mL (≈ 1980 µM); in [12], 1 µg/mL (≈ 7.74 µM); in series [14] it was 16 µg/mL (≈ 124 µM); in series [15] it was 256 µg/mL (≈ 1980 µM); in series [16], 2 µg/mL (≈ 15.5 µM). The MIC was determined as 128 µg/mL (≈ 991 µM) in series [17], 4 µg/mL (≈ 31 µM) in series [20] and 64 µg/mL (≈ 496 µM) in [21]. Also, the Drug uptake is 1.63 nmol/min/mg in series [6], 2.11 nmol/min/mg in [13], 1.67 nmol/min/mg in [18] and 1.85 nmol/min/mg in series [19]. Besides, the Activity in series [7] and in series [10] was 5 µM throughout.
